Laboratory results: ChEMBL document CHEMBL4431326, “Tumor Targeting with Novel 6-Substituted Pyrrolo [2,3-d] Pyrimidine Antifolates with Heteroatom Bridge Substitutions via Cellular Uptake by Folate Receptor α and the Proton-Coupled Folate Transporter and Inhibition of de Novo Purine Nucleotide Biosynthesis” (J Med Chem, 2016)
The source made the active and inactive calls. No cut-off for these calls is given here.

Assays:
[1] = Cytotoxicity in RFC-null Chinese hamster R2 cells assessed as reduction in cell viability measured after 96 hrs by Cell-Titer Blue fluorescence analysis; format: cell-based; conditions: Cricetulus griseus, R2, 96 h
KB = experiment: Antiproliferative activity against human KB cells expressing human RFC/FR-alpha/PCFT assessed as reduction in cell viability measured after 96 hrs by Cell-Titer Blue fluorescence analysis; format: functional, cell-based
[2] = biological target: T1, GAR transformylase/AICAR transformylase (Homo sapiens) (UniProt P31939+P22102); experiment: Inhibition of GARFTase/AICARFTase in human KB cells expressing RFC/FR-alpha/PCFT assessed as cell growth inhibition measured after 96 hrs in presence of 60 uM adenosine by Cell-Titer Blue fluorescence analysis; format: cell-based
[3] = biological target: T1, GAR transformylase/AICAR transformylase (Homo sapiens); experiment: Inhibition of GARFTase/AICARFTase in human KB cells expressing RFC/FR-alpha/PCFT assessed as cell growth inhibition measured after 96 hrs in presence of 10 uM thymidine by Cell-Titer Blue fluorescence analysis; format: cell-based
[4] = biological target: Folate receptor alpha (Homo sapiens) (UniProt P15328); experiment: Displacement of [3H]folic acid from human FR-alpha receptor expressed in Chinese hamster RT16 cells measured after 15 mins relative to folic acid; format: cell-based; design: concentration or dose not given beside the values
[5] = biological target: T2, Proton-coupled folate transporter (Homo sapiens) (UniProt Q96NT5); experiment: Inhibition of [3H]MTX uptake at human PCFT expressed in Chinese hamster R2/PCFT4 cells at 10 uM and pH 6.8 measured after 5 mins; format: cell-based
T2 sequence (whole entry): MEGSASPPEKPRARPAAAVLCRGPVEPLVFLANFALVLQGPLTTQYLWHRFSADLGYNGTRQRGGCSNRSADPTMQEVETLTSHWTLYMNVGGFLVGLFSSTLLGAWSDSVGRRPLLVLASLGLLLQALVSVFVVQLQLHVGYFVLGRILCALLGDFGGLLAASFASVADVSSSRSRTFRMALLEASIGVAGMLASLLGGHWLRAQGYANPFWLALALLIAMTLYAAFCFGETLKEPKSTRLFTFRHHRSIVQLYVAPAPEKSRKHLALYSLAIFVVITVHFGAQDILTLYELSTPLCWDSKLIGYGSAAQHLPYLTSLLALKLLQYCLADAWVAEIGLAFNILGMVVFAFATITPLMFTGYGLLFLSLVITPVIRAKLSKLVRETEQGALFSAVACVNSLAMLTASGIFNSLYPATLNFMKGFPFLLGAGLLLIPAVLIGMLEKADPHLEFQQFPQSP

[6] = biological target: T3, Proton-coupled folate transporter (Homo sapiens, UniProt Q96NT5); experiment: Inhibition of [3H]MTX uptake at human PCFT expressed in Chinese hamster R2/PCFT4 cells at pH 5.5 measured after 5 mins by Dixon plot analysis; format: cell-based
T3 sequence (Q96NT5 whole entry): T2 sequence (whole entry)

[7] = biological target: T4, Trifunctional purine biosynthetic protein adenosine-3 (Homo sapiens, UniProt P22102); experiment: Inhibition of recombinant N-terminal 6His-tagged human GARFTase assessed as formation of 5,8-dideazafolate from 10-formyl-5,8-dideazafolic acid measured at every 15 seconds over 20 min by spectrophotometric analysis
T4 sequence (P22102 whole entry): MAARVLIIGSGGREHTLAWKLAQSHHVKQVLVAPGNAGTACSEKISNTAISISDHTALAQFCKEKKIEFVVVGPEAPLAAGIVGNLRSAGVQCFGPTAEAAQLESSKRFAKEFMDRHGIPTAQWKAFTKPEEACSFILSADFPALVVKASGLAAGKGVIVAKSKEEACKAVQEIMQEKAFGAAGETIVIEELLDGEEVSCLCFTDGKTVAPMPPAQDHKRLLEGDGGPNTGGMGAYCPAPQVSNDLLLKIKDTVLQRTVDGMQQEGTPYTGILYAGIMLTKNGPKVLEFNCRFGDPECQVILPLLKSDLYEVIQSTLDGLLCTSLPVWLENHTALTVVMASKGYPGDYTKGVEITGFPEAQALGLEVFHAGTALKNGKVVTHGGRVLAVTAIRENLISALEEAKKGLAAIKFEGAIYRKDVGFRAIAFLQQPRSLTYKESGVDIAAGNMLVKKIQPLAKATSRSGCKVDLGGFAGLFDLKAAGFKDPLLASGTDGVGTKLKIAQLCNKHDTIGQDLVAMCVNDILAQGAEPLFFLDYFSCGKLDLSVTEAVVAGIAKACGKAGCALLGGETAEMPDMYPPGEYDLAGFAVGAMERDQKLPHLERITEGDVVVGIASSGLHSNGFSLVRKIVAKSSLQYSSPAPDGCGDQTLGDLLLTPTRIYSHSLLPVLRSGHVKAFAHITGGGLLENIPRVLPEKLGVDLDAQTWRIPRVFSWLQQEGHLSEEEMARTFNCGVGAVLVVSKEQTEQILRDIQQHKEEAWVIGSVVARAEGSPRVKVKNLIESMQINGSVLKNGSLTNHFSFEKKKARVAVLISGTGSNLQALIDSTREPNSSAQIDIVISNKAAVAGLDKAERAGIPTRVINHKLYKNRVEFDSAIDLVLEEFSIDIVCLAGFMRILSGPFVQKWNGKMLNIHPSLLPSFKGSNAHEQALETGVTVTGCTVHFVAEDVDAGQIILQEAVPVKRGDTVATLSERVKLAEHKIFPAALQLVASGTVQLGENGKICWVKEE

IGROV-1 [8] = experiment: Antiproliferative activity against human IGROV1 cells expressing human FR-alpha/PCFT assessed as reduction in cell viability measured after 96 hrs by Cell-Titer Blue fluorescence analysis; format: functional, cell-based; conditions: IGROV-1, 96 h
IGROV-1 [9] = experiment: Antitumor activity against human IGROV1 cells xenografted into folate-deficient diet fed SCID mouse assessed as tumor cell kill at 150 mg/kg, iv administered […] post 2 days of tumor implantation measured on day 20; format: functional
[10] = Toxicity in folate-deficient diet fed SCID mouse xenografted with human IGROV1 cells assessed as body weight loss at 96 and 150 mg/kg, iv administered […] post 2 days of tumor implantation measured during compound treatment; format: organism-based; conditions: in vivo, 48 h
How it was run: (§1)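 Female NCR SCID mice (11 weeks old, ~20 g) are fed a folate-deficient diet from 14 days before implant. IGROV1 fragments (30–60 mg) are trocar-implanted subcutaneously in both flanks, and mice are randomised at 5/group. Tail-vein dosing starts on day 2: 28 mg/kg/inj Q3dx5, or 96 or 150 mg/kg/inj Q3dx4. Vehicle is 5% ethanol, 1% Tween-80, 0.5% NaHCO3 in water at pH 6.5. Caliper tumor mass is (a×b²)/2, T/C is taken when controls reach 700–1200 mg, and weights are recorded daily.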

[11] = Toxicity in folate-deficient diet fed SCID mouse xenografted with human IGROV1 cells assessed as body weight loss at 96 and 150 mg/kg, iv administered […] post 2 days of tumor implantation measured after 48 hrs of last dosage; format: organism-based; conditions: in vivo; how it was run: as §1
IGROV-1 [12] = experiment: Antitumor activity against human IGROV1 cells xenografted into standard diet fed SCID mouse assessed as tumor growth at 150 mg/kg, iv administered […] post 2 days of tumor implantation measured on day 20 relative to control; format: functional
How it was run: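 Female NCR SCID mice, 11 weeks, ~20 g, on folate-deficient or standard diet from 14 days pre-implant; bilateral s.c. IGROV1 fragments (30–60 mg); 5 mice/group; tail-vein dosing from day 2 (Q3d schedules) in 5% ethanol, 1% Tween-80, 0.5% NaHCO3, water, pH 6.5; caliper mass (a×b²)/2; T/C and T−C delay.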

T1 sequence (P31939 whole entry, looked up, one chain of several): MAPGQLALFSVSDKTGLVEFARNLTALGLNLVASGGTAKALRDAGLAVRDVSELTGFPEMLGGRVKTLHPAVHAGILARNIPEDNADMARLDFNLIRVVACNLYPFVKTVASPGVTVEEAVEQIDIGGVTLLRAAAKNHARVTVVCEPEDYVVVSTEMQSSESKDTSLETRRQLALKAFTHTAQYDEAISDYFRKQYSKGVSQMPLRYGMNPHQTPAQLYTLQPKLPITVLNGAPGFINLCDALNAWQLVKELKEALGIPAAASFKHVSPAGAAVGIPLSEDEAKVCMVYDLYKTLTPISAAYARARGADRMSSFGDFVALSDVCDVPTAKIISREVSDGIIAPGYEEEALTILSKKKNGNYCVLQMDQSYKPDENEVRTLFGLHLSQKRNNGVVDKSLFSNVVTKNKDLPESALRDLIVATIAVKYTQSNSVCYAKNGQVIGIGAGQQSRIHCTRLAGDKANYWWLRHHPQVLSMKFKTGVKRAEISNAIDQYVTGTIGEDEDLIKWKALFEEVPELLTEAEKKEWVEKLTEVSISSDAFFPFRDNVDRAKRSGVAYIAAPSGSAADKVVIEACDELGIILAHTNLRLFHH
Folate receptor alpha (Homo sapiens), sequence (P15328 25-234 limits assumed): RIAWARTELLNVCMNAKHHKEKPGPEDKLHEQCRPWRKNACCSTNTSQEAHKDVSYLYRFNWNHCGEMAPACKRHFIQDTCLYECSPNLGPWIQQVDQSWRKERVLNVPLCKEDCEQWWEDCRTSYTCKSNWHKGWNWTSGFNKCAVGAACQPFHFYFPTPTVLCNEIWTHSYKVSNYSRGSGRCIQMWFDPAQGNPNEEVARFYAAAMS

SMILES: Nc1nc2[nH]c(CCNc3ccc(C(=O)N[C@@H](CCC(=O)O)C(=O)O)cc3)cc2c(=O)[nH]1
- IC50 [1]: > 1000 nM
- IC50 (KB): 0.32 nM
- inhibition [2]: inactive
- inhibition [3]: Active
- inhibition [4]: 60 to 110%
- inhibition [5]: 40 to 60%
- Ki [6]: 850 nM
- Ki [7]: 59 nM
- IC50 (IGROV-1 [8]): 2.7 nM
- LCK (IGROV-1 [9]): 2.3
- Activity [10]: 17 to 17.3%
- Activity [11]: Non-Toxic
- T/C (IGROV-1 [12]): 94%
